Experimental data gathered from unrelated publications.
Compare with care: the assays were run in different laboratories.

With `Cc1[nH]c(C)c(S(=O)(=O)Nc2ccc(S(=O)(=O)F)c(Cl)c2)c1C(=O)N1CCC(F)(F)C1` the microsomal CLint was 21.8 µL/min/mg (metabolic stability; mouse, liver microsomes).
`NCCOCC(=O)N1CCCC(C(=O)NCc2nc(-c3ccc(-c4ccc(F)cc4)cc3)cs2)C1` (stereo not drawn) has a Vd of 26 L/kg (rat, plasma; intravenous, 1 mg/kg).
`CC[C@H](C)CCCCC(=O)N[C@@H](CCN)C(=O)N[C@H](C(=O)N[C@@H](CCN)C(=O)N[C@H]1CCNC(=O)[C@H]([C@@H](C)O)NC(=O)[C@H](CCN)NC(=O)[C@H](CCN)NC(=O)[C@H](CC(C)C)NC(=O)[C@@H](CC(C)C)NC(=O)[C@H](CCN)NC1=O)[C@@H](C)O` has a Vd of 0.736 L/kg (male Sprague-Dawley rat, plasma; intravenous, 5 mg/kg).
For `CC(C)CC(=O)OC[C@H]1O[C@@](C#N)(c2ccc3c(N)ncnn23)[C@H](O)[C@@H]1O`, the hepatocyte CLint was over 318 µL/min/10⁶ cells (metabolic stability; mouse, hepatocytes; 5 µM).
The Vd of `Cl.Cn1c(=O)n(CCCCN2CCC3(CC2)OCc2ccccc23)c2ccccc21` is reported as 8.4 L/kg (male Sprague-Dawley rat, plasma; intravenous, 5 mg/kg).
`CC1(CC(F)(F)F)NC(=O)N(c2ccc(F)c(C(F)(F)F)c2)C1=O` (stereo not drawn) gave a microsomal CLint of under 7 µL/min/mg (metabolic stability; mouse, liver microsomes).
`C/C=C1/CN2CC[C@@]34c5cc(O)ccc5N(C)[C@]35OC[C@@]4(C(=O)OC)[C@H]1C[C@H]25` gave a Vd of 10.2 L/kg (male Sprague-Dawley rat, plasma; intravenous, 1 mg/kg).
With `O=C1NC2(CCC2)C(=O)N1c1ccc(F)c(C(F)(F)F)c1` the microsomal CLint was 42 µL/min/mg (metabolic stability; mouse, liver microsomes).
With `Cc1[nH]c(C)c(S(=O)(=O)Nc2ccc(S(F)(F)(F)(F)F)c(Cl)c2)c1C(=O)N1CCC(F)(F)C1` the microsomal CLint was 25.4 µL/min/mg (metabolic stability; mouse, liver microsomes).
